Reference: ChEMBL document CHEMBL2040734, “Benzothiazoles: search for anticancer agents” (2012)

Columns and labels:
Assay type in all cases: functional
UO-31 [1] = assay: Cytotoxicity against human UO31 cells assessed as cell growth at 0.01 uM after 48 hrs by sulforhodamine B assay; conditions: UO-31, 48 h, read-out: Activity
BT-549 [2] = assay: Cytotoxicity against human BT549 cells assessed as cell growth at 0.01 uM after 48 hrs by sulforhodamine B assay; conditions: BT-549, 48 h, read-out: Activity
How it was run: (§1)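 NCI-60 five-dose screen. Cells were grown in RPMI 1640 with 5% FBS and 2 mM L-glutamine and preincubated 24 h. Compound (DMSO stock) was tested at 0.01, 0.1, 1, 10 and 100 µM for 48 h at 37 °C. Cells were fixed in situ with cold TCA (final 10%) and stained with 0.4% SRB. A515 was read, and percent growth was calculated against time-zero and control plates.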

786-0 = assay: Cytotoxicity against human 786-0 cells assessed as cell growth at 0.1 uM after 48 hrs by sulforhodamine B assay; conditions: 786-0, 48 h, read-out: Activity; how it was run: as §1
CAKI-1 = assay: Cytotoxicity against human Caki1 cells assessed as cell growth at 0.1 uM after 48 hrs by sulforhodamine B assay; conditions: CAKI-1, 48 h, read-out: Activity; how it was run: as §1
HCT-116 [3] = assay: Cytotoxicity against human HCT116 cells assessed as cell growth at 100 uM after 48 hrs by sulforhodamine B assay; conditions: HCT-116, 48 h, read-out: Activity
How it was run: (§2)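 Five-dose NCI panel run at 0.01, 0.1, 1, 10 and 100 µM. Cells were in RPMI 1640 with 5% FBS and 2 mM L-glutamine, seeded at 5000–40,000 cells/well and pre-incubated 24 h. Drug was diluted from a DMSO stock into medium with 50 µg/ml gentamicin. Exposure was 48 h at 37 °C, 5% CO2. Cells were fixed with cold TCA and stained with 0.4% SRB, read at 515 nm. Percent growth came from time-zero, control and test absorbances.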

U-251 [4] = assay: Cytotoxicity against human U251 cells assessed as cell growth at 100 uM after 48 hrs by sulforhodamine B assay; conditions: U-251, 48 h, read-out: Activity
SK-MEL-5 = assay: Cytotoxicity against human SK-MEL-5 cells assessed as cell growth at 100 uM after 48 hrs by sulforhodamine B assay; conditions: SK-MEL-5, 48 h, read-out: Activity
A498 = assay: Cytotoxicity against human A498 cells assessed as cell growth at 100 uM after 48 hrs by sulforhodamine B assay; conditions: A498, 48 h, read-out: Activity; how it was run: as §1
UO-31 [5] = assay: Cytotoxicity against human UO31 cells assessed as cell growth at 0.1 uM after 48 hrs by sulforhodamine B assay; conditions: UO-31, 48 h, read-out: Activity
T47D = assay: Cytotoxicity against human T47D cells assessed as cell growth at 100 uM after 48 hrs by sulforhodamine B assay; conditions: read-out: Activity
NCI-H460 = assay: Cytotoxicity against human NCI-H460 cells assessed as cell growth at 1 uM after 48 hrs by sulforhodamine B assay; conditions: NCI-H460, 48 h, read-out: Activity
HCT-116 [6] = assay: Cytotoxicity against human HCT116 cells assessed as cell growth at 1 uM after 48 hrs by sulforhodamine B assay; conditions: HCT-116, 48 h, read-out: Activity; how it was run: as §2
U-251 [7] = assay: Cytotoxicity against human U251 cells assessed as cell growth at 1 uM after 48 hrs by sulforhodamine B assay; conditions: U-251, 48 h, read-out: Activity
IGROV-1 = assay: Cytotoxicity against human IGROV1 cells assessed as cell growth at 1 uM after 48 hrs by sulforhodamine B assay; conditions: IGROV-1, 48 h, read-out: Activity
OVCAR-3 = assay: Cytotoxicity against human OVCAR3 cells assessed as cell growth at 1 uM after 48 hrs by sulforhodamine B assay; conditions: OVCAR-3, 48 h, read-out: Activity
SR = assay: Cytotoxicity against human SR cells assessed as cell growth at 10 uM after 48 hrs by sulforhodamine B assay; conditions: read-out: Activity
UACC-62 = assay: Cytotoxicity against human UACC62 cells assessed as cell growth at 10 '-5 M after 48 hrs by sulforhodamine B assay; conditions: UACC-62, 48 h, read-out: Activity
TK-10 = assay: Cytotoxicity against human TK10 cells assessed as cell growth at 10 '-5 M after 48 hrs by sulforhodamine B assay; conditions: TK-10, 48 h, read-out: Activity
HL-60(TB) = assay: Growth inhibition of human HL-60(TB) cells after 48 hrs by sulforhodamine B assay; conditions: HL-60, 48 h; for CC50: read-out: LC50 (the source's name)
How it was run: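 HL-60(TB) suspension cells in RPMI 1640 with 5% FBS and 2 mM L-glutamine were treated for 48 h at five concentrations (0.01–100 µM). Settled cells were fixed with 16% TCA (final), SRB-stained and read at 515 nm. GI50 was the concentration giving (Ti−Tz)/(C−Tz)×100 = 50 from log concentration–growth curves, expressed as ">" if not reached at the top concentration.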

NCI-H226 = assay: Growth inhibition of human NCI-H226 cells after 48 hrs by sulforhodamine B assay; conditions: NCI-H226, 48 h
How it was run: (§3)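 Adherent NCI-60 lines were grown in RPMI 1640 with 5% FBS and 2 mM L-glutamine, plated at 5000–40,000 cells/well and preincubated 24 h. They were then exposed to five concentrations (0.01–100 µM, from a DMSO stock) for 48 h at 37 °C, 5% CO2. Cells were fixed with cold TCA (10% final, 60 min, 4 °C) and stained with 0.4% SRB. Dye was solubilized in 10 mM Tris base and A515 read. GI50 was derived from time-zero, control and treated absorbances.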

U-251 [8] = assay: Growth inhibition of human U251 cells after 48 hrs by sulforhodamine B assay; conditions: U-251, 48 h; how it was run: as §3
ACHN = assay: Growth inhibition of human ACHN cells after 48 hrs by sulforhodamine B assay; conditions: for CC50: read-out: LC50 (the source's name)
How it was run: (§4)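 Cells were in RPMI 1640 with 5% FBS and pre-incubated 24 h. Read-out was TCA fixation, SRB staining and absorbance at 515 nm. GI50 was the concentration where [(Ti−Tz)/(C−Tz)]×100 = 50, taken from log concentration vs % growth curves. It is given as ">" the top concentration when not reached.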

[9] = Growth inhibition of human Hs 578T cells after 48 hrs by sulforhodamine B assay; conditions: for CC50: read-out: LC50 (the source's name); how it was run: as §3
BT-549 [10] = assay: Growth inhibition of human BT549 cells after 48 hrs by sulforhodamine B assay; conditions: BT-549, 48 h; how it was run: as §4
EKVX = assay: Cytotoxicity against human EKVX cells assessed as cell growth at 0.01 uM after 48 hrs by sulforhodamine B assay; conditions: read-out: Activity; how it was run: as §2
SNB-75 = assay: Cytotoxicity against human SNB75 cells assessed as cell growth at 0.01 uM after 48 hrs by sulforhodamine B assay; conditions: SNB-75, 48 h, read-out: Activity
NCI-H23 = assay: Cytotoxicity against human NCI-H23 cells assessed as cell growth at 10 '-5 M after 48 hrs by sulforhodamine B assay; conditions: NCI-H23, 48 h, read-out: Activity

| SMILES | growth at 0.01 µM (UO-31 [1]) [%] | growth at 0.01 µM (BT-549 [2]) [%] | growth at 0.1 µM (786-0) [%] | growth at 0.1 µM (CAKI-1) [%] | growth at 100 µM (HCT-116 [3]) [%] | growth at 100 µM (U-251 [4]) [%] | growth at 100 µM (SK-MEL-5) [%] | growth at 100 µM (A498) [%] | growth at 0.1 µM (UO-31 [5]) [%] | growth at 100 µM (T47D) [%] | growth at 1 µM (NCI-H460) [%] | growth at 1 µM (HCT-116 [6]) [%] | growth at 1 µM (U-251 [7]) [%] | growth at 1 µM (IGROV-1) [%] | growth at 1 µM (OVCAR-3) [%] | growth at 10 µM (SR) [%] | growth at 10 µM (UACC-62) [%] | growth at 10 µM (TK-10) [%] | TGI (HL-60(TB)) [µM] | CC50 (HL-60(TB)) [µM] | also measured |
| --- | --- | --- | --- | --- | --- | --- | --- | --- | --- | --- | --- | --- | --- | --- | --- | --- | --- | --- | --- | --- | --- |
| Cc1ccc2nc(Nc3c(C)cccc3C)sc2c1 | 90 | 98 | 97 | 83 | 49 | 31 | 60 | 60 | 97 | 46 | 81 | 66 | 80 | 83 | 72 | 13 | 35.7 | 61.3 | > 100 | > 100 | GI50 (NCI-H226): > 100 µM; LC50 (NCI-H226): > 100 µM; TGI (NCI-H226): > 100 µM; GI50 (U-251 [8]): 25.4 µM; LC50 (U-251 [8]): > 100 µM; TGI (U-251 [8]): > 100 µM; GI50 (ACHN): 76.6 µM; TGI (ACHN): > 100 µM; CC50 (ACHN): > 100 µM; GI50 [9]: 3.84 µM; TGI [9]: > 100 µM; CC50 [9]: > 100 µM; TGI (BT-549 [10]): > 100 µM; CC50 (BT-549 [10]; read-out: LC50 (the source's name)): > 100 µM; growth at 0.01 µM (EKVX): 93%; growth at 0.01 µM (SNB-75): 80%; growth at 10 µM (NCI-H23): 57.5% |
| Clc1cccc(Cl)c1Nc1nc2cccc(Cl)c2s1 | 88 | 102 | 94 | 73 | -73 | -50 | -76 | -92 | 56 | -64 | 67 | 51 | 68 | 55 | 50 | -49 | -62.9 | -35.7 | 3.75 | 20.6 | GI50 (HL-60(TB)): 1.32 µM; GI50 (NCI-H226): 1.18 µM; LC50 (NCI-H226): 6.95 µM; TGI (NCI-H226): 2.86 µM; GI50 (U-251 [8]): 1.31 µM; TGI (U-251 [8]): 2.79 µM; GI50 (ACHN): 1.15 µM; TGI (ACHN): 2.38 µM; CC50 (ACHN): 4.92 µM; GI50 [9]: 0.938 µM; TGI [9]: 3.49 µM; CC50 [9]: > 100 µM; GI50 (BT-549 [10]): 1.5 µM; TGI (BT-549 [10]): 3.01 µM; growth at 0.01 µM (EKVX): 96%; growth at 0.01 µM (SNB-75): 82%; growth at 10 µM (NCI-H23): -10.5% |
